# Assay results taken from ChEMBL document CHEMBL5715953, “A Potent, Selective, and Cell-Active Inhibitor of Human Type I Protein Arginine Methyltransferases” (ACS Chem Biol, 2016).
# Activity calls are given as the source filed them. No cut-off for these calls is given here.
# What was measured:
# [1] = test system: HEK293; conditions: Homo sapiens, dose 1000.0 nM, time 20.0 hrs
# [2] = biological target: Staphylococcal nuclease domain-containing protein 1 (Homo sapiens) (UniProt Q7KZF4)
# [3] = biological target: AT-rich interactive domain-containing protein 4A (Homo sapiens) (UniProt P29374)
# [4] = biological target: T1, Protein arginine N-methyltransferase 8 (Homo sapiens, UniProt Q9NR22); experiment: Inhibition of human PRMT8 using (3H) methylated biotin labelled peptide as substrate in presence of 3H-SAM by scintillation proximity assay
# Outline: (§1)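 Scintillation proximity assay: 3H-SAM as methyl donor, with non-tritiated SAM added when needed. The 3H-methylated biotinylated peptide is captured on streptavidin/scintillant-coated plates and read as counts per minute. IC50 comes from compound titration under balanced conditions, with substrate and cofactor at their Km values. Run in triplicate, mean ± SD. Ki is derived from IC50. A lower enzyme level (5 nM) is used for some potent compounds.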
# [5] = biological target: WD repeat-containing protein 5 (Homo sapiens) (UniProt P61964)
# [6] = test system: MCF7; experiment: Antiproliferative activity against human MCF7 cells assessed as decrease in cell number at 0.1 uM incubated for 10 days by vybrant dye cycle green/ Enzo-nuclear-ID red staining based live cell imaging analysis relative to control; format: functional; design: scale not given: the % may be the effect or the level left; conditions: time 10 day
# [7] = biological target: Peregrin (Homo sapiens) (UniProt P55201)
# [8] = test system: HEK293; conditions: Homo sapiens, dose 333.0 nM, time 20.0 hrs
# [9] = test system: HEK293; experiment: Cytotoxicity in human HEK293 cells assessed as inhibition of cell growth at 1 uM incubated for 4 days by phase contrast cell imaging analysis; format: toxicity, cell-based; conditions: hek293, 96 h, time 4 day
# [10] = biological target: T2, Histone-arginine methyltransferase CARM1 (Homo sapiens, UniProt Q86X55); experiment: Binding affinity to human PRMT4 assessed as inhibition constant using (3H) methylated biotin labelled peptide as substrate in presence of 3H-SAM by scintillation proximity assay
# T2 sequence (Q86X55 whole entry): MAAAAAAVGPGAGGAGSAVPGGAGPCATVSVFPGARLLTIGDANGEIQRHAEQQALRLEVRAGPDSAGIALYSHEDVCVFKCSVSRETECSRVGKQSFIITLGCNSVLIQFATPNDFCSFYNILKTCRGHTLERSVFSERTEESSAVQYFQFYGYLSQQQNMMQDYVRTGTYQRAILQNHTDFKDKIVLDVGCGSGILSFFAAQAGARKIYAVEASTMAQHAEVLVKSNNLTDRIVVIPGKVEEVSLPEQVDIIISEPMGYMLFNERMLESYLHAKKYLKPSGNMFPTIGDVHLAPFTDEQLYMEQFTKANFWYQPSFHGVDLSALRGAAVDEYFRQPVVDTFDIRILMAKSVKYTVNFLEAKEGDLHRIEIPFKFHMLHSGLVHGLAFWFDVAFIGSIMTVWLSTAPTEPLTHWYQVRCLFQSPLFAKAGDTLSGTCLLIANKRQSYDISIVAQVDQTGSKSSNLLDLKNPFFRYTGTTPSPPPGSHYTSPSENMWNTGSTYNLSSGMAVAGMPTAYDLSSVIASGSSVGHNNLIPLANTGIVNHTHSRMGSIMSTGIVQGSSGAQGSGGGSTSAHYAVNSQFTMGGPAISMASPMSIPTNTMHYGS
# [11] = biological target: T3, Protein arginine N-methyltransferase 6 (Homo sapiens, UniProt Q96LA8); experiment: Inhibition of human PRMT6 assessed as inhibition constant in presence of cofactor SAM
# [12] = biological target: T1, Protein arginine N-methyltransferase 8; experiment: Inhibition of human PRMT8 assessed as inhibition constant using peptide as substrate
# [13] = biological target: T1, Protein arginine N-methyltransferase 8; experiment: Binding affinity to human PRMT8 assessed as inhibition constant using (3H) methylated biotin labelled peptide as substrate in presence of 3H-SAM by scintillation proximity assay
# Outline: as §1
# [14] = biological target: T3, Protein arginine N-methyltransferase 6; experiment: Inhibition of human PRMT6 assessed as inhibition constant using peptide as substrate
# [15] = biological target: T2, Histone-arginine methyltransferase CARM1; experiment: Inhibition of human PRMT4 assessed as inhibition constant in presence of cofactor SAM
# [16] = biological target: T2, Histone-arginine methyltransferase CARM1; experiment: Inhibition of human PRMT4 assessed as inhibition constant using peptide as substrate
# [17] = biological target: RNA-binding protein FXR1 (Homo sapiens) (UniProt P51114)
# [18] = biological target: T3, Protein arginine N-methyltransferase 6; experiment: Inhibition of human PRMT6 using (3H) methylated biotin labelled peptide as substrate incubated for 30 mins in presence of 3H-SAM by scintillation proximity assay
# [19] = biological target: E3 ubiquitin-protein ligase UHRF1 (Homo sapiens) (UniProt Q96T88)
# [20] = biological target: Polycomb protein EED (Homo sapiens) (UniProt O75530)
# [21] = biological target: T2, Histone-arginine methyltransferase CARM1; experiment: Inhibition of human PRMT4 using (3H) methylated biotin labelled peptide as substrate in presence of 3H-SAM by scintillation proximity assay
# Outline: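 Scintillation proximity assay: 3H-SAM as methyl donor, with non-tritiated SAM added when needed. The 3H-methylated biotinylated peptide is captured on streptavidin/scintillant-coated plates and read as counts per minute. IC50 comes from compound titration under balanced conditions, with substrate and cofactor at their Km values. Run in triplicate, mean ± SD. Ki is derived from IC50.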
# [22] = test system: HFF; experiment: Cytotoxicity in human HFF cells assessed as cell confluency at <=1 uM incubated for 96 hrs by phase contrast cell imaging analysis; format: toxicity, cell-based
# [23] = biological target: T1, Protein arginine N-methyltransferase 8; experiment: Inhibition of human PRMT8 assessed as inhibition constant in presence of cofactor SAM
# [24] = biological target: Growth/differentiation factor 2 (Homo sapiens) (UniProt Q9UK05)
# [25] = biological target: Tudor domain-containing protein 3 (Homo sapiens) (UniProt Q9H7E2)
# Chain of Tudor domain-containing protein 3 (Homo sapiens) (Q9H7E2 whole entry, the tested form may be a part): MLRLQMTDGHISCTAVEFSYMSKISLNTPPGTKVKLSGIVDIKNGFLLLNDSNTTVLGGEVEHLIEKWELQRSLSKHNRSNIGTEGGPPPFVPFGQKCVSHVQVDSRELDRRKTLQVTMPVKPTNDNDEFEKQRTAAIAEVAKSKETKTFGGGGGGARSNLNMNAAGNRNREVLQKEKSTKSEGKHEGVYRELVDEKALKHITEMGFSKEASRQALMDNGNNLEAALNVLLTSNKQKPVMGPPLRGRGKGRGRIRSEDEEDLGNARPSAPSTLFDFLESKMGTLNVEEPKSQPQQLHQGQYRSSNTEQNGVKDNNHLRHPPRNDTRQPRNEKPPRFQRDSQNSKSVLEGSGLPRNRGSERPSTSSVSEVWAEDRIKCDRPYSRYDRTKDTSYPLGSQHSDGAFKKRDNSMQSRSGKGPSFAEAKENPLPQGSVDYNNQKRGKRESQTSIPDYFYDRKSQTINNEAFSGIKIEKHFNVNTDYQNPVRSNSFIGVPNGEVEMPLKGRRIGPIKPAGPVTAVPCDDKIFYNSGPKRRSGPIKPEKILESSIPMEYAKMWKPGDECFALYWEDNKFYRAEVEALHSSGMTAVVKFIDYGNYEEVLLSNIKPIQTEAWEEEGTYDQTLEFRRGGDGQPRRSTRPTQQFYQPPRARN
# T1 sequence (Q9NR22 whole entry): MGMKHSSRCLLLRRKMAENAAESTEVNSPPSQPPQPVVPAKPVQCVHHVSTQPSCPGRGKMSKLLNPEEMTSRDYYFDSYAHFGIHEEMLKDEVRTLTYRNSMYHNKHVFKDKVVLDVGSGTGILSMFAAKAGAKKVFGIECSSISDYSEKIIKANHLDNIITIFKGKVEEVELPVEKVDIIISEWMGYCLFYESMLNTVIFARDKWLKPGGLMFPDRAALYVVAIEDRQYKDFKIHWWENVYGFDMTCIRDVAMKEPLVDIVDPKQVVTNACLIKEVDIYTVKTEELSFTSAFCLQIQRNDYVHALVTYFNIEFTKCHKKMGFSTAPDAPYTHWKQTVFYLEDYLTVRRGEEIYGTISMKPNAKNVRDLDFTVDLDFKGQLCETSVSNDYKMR
# T3 sequence (Q96LA8 whole entry): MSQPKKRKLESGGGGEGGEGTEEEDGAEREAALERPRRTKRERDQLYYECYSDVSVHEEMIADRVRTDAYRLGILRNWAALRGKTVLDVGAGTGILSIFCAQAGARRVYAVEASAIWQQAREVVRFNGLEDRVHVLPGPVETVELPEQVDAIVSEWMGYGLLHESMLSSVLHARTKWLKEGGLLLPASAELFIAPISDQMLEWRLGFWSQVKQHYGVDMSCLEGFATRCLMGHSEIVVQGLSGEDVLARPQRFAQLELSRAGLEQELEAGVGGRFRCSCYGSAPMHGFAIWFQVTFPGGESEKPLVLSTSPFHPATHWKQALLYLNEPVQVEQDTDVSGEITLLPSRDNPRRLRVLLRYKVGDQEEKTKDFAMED
# Chain of AT-rich interactive domain-containing protein 4A (Homo sapiens) (P29374 whole entry, the tested form may be a part): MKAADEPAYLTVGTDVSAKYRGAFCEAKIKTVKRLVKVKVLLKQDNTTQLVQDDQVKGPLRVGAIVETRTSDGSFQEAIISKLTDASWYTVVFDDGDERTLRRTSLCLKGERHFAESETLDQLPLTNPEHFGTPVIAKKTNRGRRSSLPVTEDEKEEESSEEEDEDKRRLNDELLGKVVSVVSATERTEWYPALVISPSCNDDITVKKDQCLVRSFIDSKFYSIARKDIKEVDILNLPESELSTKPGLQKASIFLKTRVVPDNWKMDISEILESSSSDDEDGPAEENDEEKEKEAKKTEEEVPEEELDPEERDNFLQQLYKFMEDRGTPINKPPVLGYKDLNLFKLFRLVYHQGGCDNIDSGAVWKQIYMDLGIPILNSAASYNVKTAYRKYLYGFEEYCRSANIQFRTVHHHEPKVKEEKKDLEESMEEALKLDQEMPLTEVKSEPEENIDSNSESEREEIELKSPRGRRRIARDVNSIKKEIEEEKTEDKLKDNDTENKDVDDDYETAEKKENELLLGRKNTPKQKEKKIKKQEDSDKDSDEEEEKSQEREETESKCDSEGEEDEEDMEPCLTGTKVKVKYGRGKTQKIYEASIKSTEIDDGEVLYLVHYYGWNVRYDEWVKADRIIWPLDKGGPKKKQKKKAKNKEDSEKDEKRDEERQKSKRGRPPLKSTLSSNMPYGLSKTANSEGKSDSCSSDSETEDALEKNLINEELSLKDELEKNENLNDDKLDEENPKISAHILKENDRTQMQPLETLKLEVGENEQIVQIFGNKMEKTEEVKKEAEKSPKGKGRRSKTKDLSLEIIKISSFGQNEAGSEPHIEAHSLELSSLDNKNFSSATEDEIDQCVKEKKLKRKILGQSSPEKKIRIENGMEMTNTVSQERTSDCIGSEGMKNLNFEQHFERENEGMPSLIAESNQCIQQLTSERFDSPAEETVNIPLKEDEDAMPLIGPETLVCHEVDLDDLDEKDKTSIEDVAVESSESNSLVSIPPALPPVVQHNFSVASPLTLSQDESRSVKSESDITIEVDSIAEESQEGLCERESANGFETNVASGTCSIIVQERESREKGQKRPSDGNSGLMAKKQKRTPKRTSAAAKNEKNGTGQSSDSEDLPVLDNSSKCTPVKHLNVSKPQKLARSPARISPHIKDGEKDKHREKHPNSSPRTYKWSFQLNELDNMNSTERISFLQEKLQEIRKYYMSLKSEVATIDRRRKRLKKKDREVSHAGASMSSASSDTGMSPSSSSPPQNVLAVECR
# Chain of Growth/differentiation factor 2 (Homo sapiens) (Q9UK05 whole entry, the tested form may be a part): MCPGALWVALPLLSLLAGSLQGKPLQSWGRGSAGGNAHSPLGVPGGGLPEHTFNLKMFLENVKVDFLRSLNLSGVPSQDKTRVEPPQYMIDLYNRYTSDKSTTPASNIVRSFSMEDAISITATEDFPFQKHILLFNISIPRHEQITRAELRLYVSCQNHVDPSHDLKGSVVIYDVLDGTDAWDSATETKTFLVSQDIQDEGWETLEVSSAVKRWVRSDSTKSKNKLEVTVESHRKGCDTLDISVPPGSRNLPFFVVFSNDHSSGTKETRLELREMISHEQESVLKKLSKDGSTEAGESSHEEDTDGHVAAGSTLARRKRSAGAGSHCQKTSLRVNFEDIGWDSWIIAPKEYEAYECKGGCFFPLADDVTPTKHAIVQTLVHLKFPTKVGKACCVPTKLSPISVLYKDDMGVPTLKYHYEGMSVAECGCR
# Chain of Staphylococcal nuclease domain-containing protein 1 (Homo sapiens) (Q7KZF4 whole entry, the tested form may be a part): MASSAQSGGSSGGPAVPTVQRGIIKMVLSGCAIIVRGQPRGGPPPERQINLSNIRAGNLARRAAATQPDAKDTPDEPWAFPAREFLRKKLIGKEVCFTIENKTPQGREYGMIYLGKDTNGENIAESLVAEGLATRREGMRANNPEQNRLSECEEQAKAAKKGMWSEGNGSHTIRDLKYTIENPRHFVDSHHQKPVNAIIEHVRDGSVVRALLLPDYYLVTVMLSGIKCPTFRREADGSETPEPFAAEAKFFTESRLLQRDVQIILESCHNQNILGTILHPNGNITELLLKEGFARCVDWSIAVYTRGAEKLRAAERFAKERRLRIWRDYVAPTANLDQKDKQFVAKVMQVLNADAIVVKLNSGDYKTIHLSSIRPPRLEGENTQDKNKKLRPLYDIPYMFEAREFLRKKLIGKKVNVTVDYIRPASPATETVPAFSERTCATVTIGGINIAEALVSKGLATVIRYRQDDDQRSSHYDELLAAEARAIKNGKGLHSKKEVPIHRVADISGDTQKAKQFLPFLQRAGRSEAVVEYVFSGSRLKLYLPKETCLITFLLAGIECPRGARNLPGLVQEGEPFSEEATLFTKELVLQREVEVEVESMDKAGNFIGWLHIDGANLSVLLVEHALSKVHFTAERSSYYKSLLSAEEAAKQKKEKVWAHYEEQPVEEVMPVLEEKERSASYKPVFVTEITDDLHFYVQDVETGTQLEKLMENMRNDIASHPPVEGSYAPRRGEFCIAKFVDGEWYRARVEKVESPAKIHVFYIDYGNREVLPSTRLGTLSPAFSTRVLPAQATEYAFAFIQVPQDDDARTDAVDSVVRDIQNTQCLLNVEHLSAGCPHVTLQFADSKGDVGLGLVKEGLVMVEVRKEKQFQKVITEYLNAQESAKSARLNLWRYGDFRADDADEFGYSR
# Chain of E3 ubiquitin-protein ligase UHRF1 (Homo sapiens) (Q96T88 whole entry): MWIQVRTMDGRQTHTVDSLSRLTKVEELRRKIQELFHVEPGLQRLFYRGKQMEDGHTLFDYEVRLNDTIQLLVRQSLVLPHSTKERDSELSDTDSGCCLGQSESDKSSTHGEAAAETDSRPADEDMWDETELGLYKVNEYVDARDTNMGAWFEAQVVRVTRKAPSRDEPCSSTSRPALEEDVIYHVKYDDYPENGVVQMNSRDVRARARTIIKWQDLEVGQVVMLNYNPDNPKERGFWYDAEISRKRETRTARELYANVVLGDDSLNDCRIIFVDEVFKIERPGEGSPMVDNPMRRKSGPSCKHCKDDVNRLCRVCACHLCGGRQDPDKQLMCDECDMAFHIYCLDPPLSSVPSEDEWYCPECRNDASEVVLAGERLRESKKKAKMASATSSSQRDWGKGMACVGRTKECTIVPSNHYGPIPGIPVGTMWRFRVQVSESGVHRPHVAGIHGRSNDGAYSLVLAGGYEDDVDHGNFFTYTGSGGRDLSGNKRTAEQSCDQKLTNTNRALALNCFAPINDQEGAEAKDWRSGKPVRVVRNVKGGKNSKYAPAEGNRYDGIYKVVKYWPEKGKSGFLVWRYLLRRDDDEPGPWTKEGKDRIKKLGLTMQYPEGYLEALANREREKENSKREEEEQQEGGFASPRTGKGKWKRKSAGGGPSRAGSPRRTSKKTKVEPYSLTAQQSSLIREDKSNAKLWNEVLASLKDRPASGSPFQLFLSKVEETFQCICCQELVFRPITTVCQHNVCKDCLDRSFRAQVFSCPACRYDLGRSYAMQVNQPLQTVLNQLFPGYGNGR
structure (smiles),measurement,setting,value
CC(C)Oc1ccc(-c2c[nH]cc2CN(C)CCN)cc1,inhibition,[1],Active
same,deltaTm,[2],inactive
same,deltaTm,[3],inactive
same,IC50,[4],5 nM
same,ΔTm,[5],-1.3 °C
same,Activity,[6],30%
same,ΔTm,[7],-0.3 °C
same,inhibition,[8],Active
same,Activity,[9],Toxic
same,Ki,[10],23 nM
same,IC50,[11],Not Active
same,IC50,[12],Not Active
same,Ki,[13],1.3 nM
same,IC50,[14],Not Active
same,IC50,[15],Not Active
same,IC50,[16],Not Active
same,deltaTm,[17],inactive
same,IC50,[18],Not Active
same,ΔTm,[19],-1.5 °C
same,deltaTm,[20],inactive
same,IC50,[21],83 nM
same,Activity,[22],Non-Toxic
same,IC50,[23],Not Active
same,ΔTm,[24],-3 °C
same,deltaTm,[25],inactive
